From ChEMBL document CHEMBL1158754, “ent-Dioncophylleine A and related dehydrogenated naphthylisoquinoline alkaloids, the first Asian dioncophyllaceae-type alkaloids, from the "new"plant species Ancistrocladus benomensis” (J Nat Prod, 2005)
≈ marks a conversion by molar mass, not a printed value.

How the values were obtained:
[1] = tested on: Trypanosoma cruzi; experiment: Antitrypanosomal activity against Trypanosoma cruzi in rat L6 cells; assay type: functional, organism-based
[2] = tested on: Plasmodium falciparum; experiment: Antiplasmodial activity against chloroquine and pyrimethamine-resistant Plasmodium falciparum K1 in erythrocytes by [3H]hypoxanthine uptake; assay type: functional, organism-based
[3] = tested on: Trypanosoma brucei rhodesiense; experiment: Antitrypanosomal activity against Trypanosoma brucei rhodesiense; assay type: functional, organism-based
[4] = tested on: L6; experiment: Cytotoxicity against rat L6 cells; assay type: cell-based
In short: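 Rat skeletal myoblast (L-6) line; cytotoxicity values reported in µg/mL.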

Row | Compound | IC50 [1] | IC50 [2] | IC50 [3] | IC50 [4]
1 | COc1cccc2c(-c3ccc4cc(C)nc(C)c4c3O)c(C)cc(OC)c12 | 54 µg/mL (≈ 145 µM) | 3.9 µg/mL (≈ 10.4 µM) | 5.6 µg/mL (≈ 15 µM) | –
2 | O=C(Cn1ccnc1[N+](=O)[O-])NCc1ccccc1 [BENZNIDAZOLE] | 0.55 µg/mL (≈ 2.11 µM) | – | – | –
3 | COc1ccc(-c2ccc3cc(C)nc(C)c3c2O)c2cc(C)cc(OC)c12 [DIONCOPHYLLEINE D] | 24.3 µg/mL (≈ 65.1 µM) | 0.5 µg/mL (≈ 1.34 µM) | 4.7 µg/mL (≈ 12.6 µM) | –
4 | COc1cc(C)c(-c2ccc3cc(C)nc(C)c3c2O)c2cccc(O)c12 [ENT-DIONCOPHYLLEINE A] | 21.8 µg/mL (≈ 60.7 µM) | 3.1 µg/mL (≈ 8.62 µM) | 1.4 µg/mL (≈ 3.9 µM) | 20.6 µg/mL (≈ 57.3 µM)
